Measured values: ChEMBL document CHEMBL4699593, “Identification of 2,4-Disubstituted Imidazopyridines as Hemozoin Formation Inhibitors with Fast-Killing Kinetics and In Vivo Efficacy in the Plasmodium falciparum NSG Mouse Model” (J Med Chem, 2020)

Assays:
[1] = Cmax in Balb/C mouse at 2 mg/kg, iv by LC-MS/MS analysis; type: ADME, organism-based; set-up: route intravenous, dose 2 mg/kg; conditions: in vivo
Method in brief: (§1)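 Healthy Balb/c mice dosed i.v. or orally. Parameters come from non-compartmental analysis of compound concentration over time. […] Clearance is blood clearance (CL_b).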

[2] = Tmax in Plasmodium falciparum 3D70087/N9 infected NSG mouse po by LC-MS/MS analysis; conditions: in vivo
[3] = Cmax in Plasmodium falciparum 3D70087/N9 infected NSG mouse at 200 mg/kg, po by LC-MS/MS analysis; type: ADME, organism-based; set-up: route oral, dose 200 mg/kg; conditions: in vivo
Method in brief: (§2)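 Oral (PO) dosing of NSG (NODscidIL2Rγnull) mice infected with P. falciparum. Cmax and AUC0–24 are taken from the infected-mouse PK analysis and are also expressed divided by dose.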

[4] = Ratio of unbound average drug concentration in Balb/c mouse at 20 mg/kg, po measured at 24 hrs to IC50 for antiplasmodial activity against multidrug-sensitive Plasmodium falciparum NF54 asexual blood stage assessed as reduction in parasite growth after 72 hrs by LDH assay; type: organism-based; conditions: in vivo
[5] = Dose normalized AUC (0 to 24 hrs) in Plasmodium falciparum 3D70087/N9 infected NSG mouse at 5 mg/kg, po by LC-MS/MS analysis; type: ADME, organism-based; conditions: in vivo; method in brief: as §2
[6] = AUC (0 to t) in Balb/C mouse at 2 mg/kg, iv by LC-MS/MS analysis; type: ADME, organism-based; set-up: dose 2 mg/kg; conditions: in vivo; method in brief: as §1
Plasmodium falciparum [7] = assay: Antiplasmodial activity against multidrug-sensitive asexual blood stage Plasmodium falciparum NF54 strain assessed as reduction in parasite growth after 72 hrs by NBT reagent based LDH assay; type: functional, organism-based; conditions: NF54, 72 h
[8] = Dose normalized AUC (0 to 24 hrs) in Balb/c mouse at 20 mg/kg, po by LC-MS/MS analysis; type: ADME, organism-based; conditions: in vivo; method in brief: as §1
[9] = Tmax in Plasmodium falciparum 3D70087/N9 infected NSG mouse at 5 mg/kg, po by LC-MS/MS analysis; type: ADME, organism-based; conditions: in vivo
Method in brief: (§3)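 P. falciparum-infected NSG mice received escalating single oral doses of 1.5, 5, 15, 50 and 100 mg/kg.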

[10] = Dose normalized Cmax in Balb/c mouse at 20 mg/kg, po by LC-MS/MS analysis; type: ADME, organism-based; conditions: in vivo; method in brief: as §1
[11] = Cmax in Plasmodium falciparum 3D70087/N9 infected NSG mouse at 1.5 mg/kg, po by LC-MS/MS analysis; type: ADME, organism-based; set-up: route oral, dose 1.5 mg/kg; conditions: in vivo; method in brief: as §2
[12] = Tmax in Plasmodium falciparum 3D70087/N9 infected NSG mouse at 50 mg/kg, po by LC-MS/MS analysis; type: ADME, organism-based; conditions: in vivo; method in brief: as §3
Plasmodium falciparum [13] = assay: Antimalarial activity against asexual ring stage of Plasmodium falciparum NF54 measured after 24 hrs by [3H]hypoxanthine incorporation assay; type: functional, organism-based
Method in brief: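 Tested on a synchronized asexual blood-stage culture of P. falciparum, with IC50 determined separately for the ring and the schizont stage.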

[14] = AUC in Plasmodium falciparum infected NSG mouse at 62 mg/kg, po by LC-MS/MS analysis; type: ADME, organism-based; set-up: dose 62 mg/kg; conditions: in vivo
[15] = Dose normalized AUC (0 to 24 hrs) in Plasmodium falciparum 3D70087/N9 infected NSG mouse at 200 mg/kg, po by LC-MS/MS analysis; type: ADME, organism-based; conditions: in vivo; method in brief: as §2
[16] = Dose normalized AUC (0 to 24 hrs) in Plasmodium falciparum 3D70087/N9 infected NSG mouse at 1.5 mg/kg, po by LC-MS/MS analysis; type: ADME, organism-based; conditions: in vivo; method in brief: as §2
[17] = Clearance in Balb/C mouse blood at 2 mg/kg, iv by LC-MS/MS analysis; type: ADME, organism-based; conditions: whole blood; method in brief: as §1
Plasmodium falciparum [18] = assay: Antimalarial activity against Plasmodium falciparum 3D70087/N9 infected in NOD-SCID IL2Rgamma null mouse assessed as parasitemia at 100 mg/kg, po qd administered for 4 days measured on day 6 post-infection by microscopy based flow cytometry; type: functional, organism-based; conditions: time 4.0 day
[19] = Dose normalized Cmax in Plasmodium falciparum 3D70087/N9 infected NSG mouse at 200 mg/kg, po by LC-MS/MS analysis; type: ADME, organism-based; conditions: in vivo; method in brief: as §2
Plasmodium falciparum [20] = assay: Antimalarial activity against Plasmodium falciparum 3D70087/N9 infected in NOD-SCID IL2Rgamma null mouse assessed as parasitemia at 50 mg/kg, po qd administered for 4 days measured on day 6 post-infection by microscopy based flow cytometry; type: functional, organism-based; conditions: time 4.0 day
Method in brief: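 NSG mice were infected with P. falciparum and given oral compound once daily for 4 days at 50 mg/kg, starting three days after inoculation. Parasitemia was followed to day 6 post-infection against the limit of detection.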

[21] = Lipophilicity, log D of compound at pH 6; type: physicochemical; conditions: buffer
Plasmodium falciparum [22] = assay: Antiplasmodial activity against multidrug-resistant asexual blood stage Plasmodium falciparum K1 strain assessed as reduction in parasite growth after 72 hrs by NBT reagent based LDH assay; type: functional, organism-based; conditions: K1, 72 h
Method in brief: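 Asexual blood-stage K1 (multidrug-resistant) parasites were read out by the parasite lactate dehydrogenase (pLDH) assay. […] Most individual values varied less than 2× (maximum 3×).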

[23] = Oral bioavailability in Balb/C mouse at 20 mg/kg by LC-MS/MS analysis; type: ADME, organism-based; conditions: in vivo
Method in brief: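 Healthy Balb/c mice were given the compound i.v. or orally. Parameters come from non-compartmental analysis: AUC from 0 h to t_last, blood clearance, volume at steady state, terminal half-life, Tmax. Oral bioavailability F is derived from the i.v. and p.o. data.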

[24] = Tmax in Plasmodium falciparum 3D70087/N9 infected NSG mouse at 15 mg/kg, po by LC-MS/MS analysis; type: ADME, organism-based; conditions: in vivo; method in brief: as §3
[25] = AUC (0 to 24 hrs) in Plasmodium falciparum 3D70087/N9 infected NSG mouse at 5 mg/kg, po by LC-MS/MS analysis; type: ADME, organism-based; set-up: time < 24 hr, route oral, dose 5 mg/kg; conditions: in vivo; method in brief: as §2
Plasmodium falciparum [26] = assay: Antimalarial activity against asexual blood stage Plasmodium falciparum assessed as time required to show 99.9% reduction of parasitemia at 10 times IC50; type: functional
[27] = Cmax in Plasmodium falciparum 3D70087/N9 infected NSG mouse at 5 mg/kg, po by LC-MS/MS analysis; type: ADME, organism-based; set-up: route oral, dose 5 mg/kg; conditions: in vivo; method in brief: as §2
[28] = Cmax in Plasmodium falciparum 3D70087/N9 infected NSG mouse at 100 mg/kg, po by LC-MS/MS analysis; type: ADME, organism-based; set-up: route oral, dose 100 mg/kg; conditions: in vivo; method in brief: as §2
[29] = AUC (0 to t) in Balb/C mouse at 20 mg/kg, po by LC-MS/MS analysis; type: ADME, organism-based; set-up: dose 20 mg/kg; conditions: in vivo; method in brief: as §1
[30] = Dose normalized Cmax in Plasmodium falciparum 3D70087/N9 infected NSG mouse at 50 mg/kg, po by LC-MS/MS analysis; type: ADME, organism-based; conditions: in vivo; method in brief: as §3
[31] = Dose normalized AUC (0 to 24 hrs) in Plasmodium falciparum 3D70087/N9 infected NSG mouse at 15 mg/kg, po by LC-MS/MS analysis; type: ADME, organism-based; conditions: in vivo; method in brief: as §2
[32] = AUC (0 to 24 hrs) in Plasmodium falciparum 3D70087/N9 infected NSG mouse at 200 mg/kg, po by LC-MS/MS analysis; type: ADME, organism-based; set-up: time < 24 hr, route oral, dose 200 mg/kg; conditions: in vivo; method in brief: as §2

Molecule `CN1CCN(CC2CCN(c3nccc4[nH]c(-c5cc(F)cc(F)c5)nc34)CC2)CC1` has a Cmax [1] of 600 nM, a Tmax [2] of 4 h and a Cmax [3] of 2840 nM. For the same molecule, the Ratio [4] was 4.5, the AUC/dose [5] was 34 µM·kg·min/mg and the AUCt [6] was 2.42 µM·h. For the same molecule, the IC50 (Plasmodium falciparum [7]) was 23 nM, the AUC/dose [8] was 60 µM·kg·min/mg and the Tmax [9] was 2.5 h. For the same molecule, the Cmax/dose [10] was 0.08 µM·kg/mg, the Cmax [11] was 40 nM and the Tmax [12] was 12.5 h. For the same molecule, the IC50 (Plasmodium falciparum [13]) was 27 nM, the AUC [14] was 58.3 µM·h and the AUC/dose [15] was 62 µM·kg·min/mg. For the same molecule, the AUC/dose [16] was 31 µM·kg·min/mg, the clearance [17] was 20.2 mL/min/kg and the Activity (Plasmodium falciparum [18]) was “Below limit of detection”. For the same molecule, the Cmax/dose [19] was 0.06 µM·kg/mg, the Activity (Plasmodium falciparum [20]) was “Below limit of detection” and the logD [21] was 0.4. For the same molecule, the IC50 (Plasmodium falciparum [22]) was 41 nM, the bioavailability [23] was 83% and the Tmax [24] was 6 h. The AUC [25] was 170 µM·min, the Time (Plasmodium falciparum [26]) was 31 h and the Cmax [27] was 130 nM. It also gave a Cmax [28] of 6680 nM, an AUCt [29] of 20 µM·h and a Cmax/dose [30] of 0.06 µM·kg/mg. It also gave an AUC/dose [31] of 65 µM·kg·min/mg and an AUC(0-t) at 24 h [32] of 51.7 µM·h.
